The values below come from PubChem BioAssay AID602285 (Broad Institute, 2012).

Activity calls are given as the source filed them.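 How the source made its calls: active means AC50 at or below twice the top valid dose for that sample, with falling signal; inconclusive means flat curve with inhibition of 30 to 70%, or poor fit; inactive means activity in the wrong direction, plus the rest.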

Sequence of Scavenger receptor class B member 1 (Mus musculus) (Q61009 whole entry, looked up): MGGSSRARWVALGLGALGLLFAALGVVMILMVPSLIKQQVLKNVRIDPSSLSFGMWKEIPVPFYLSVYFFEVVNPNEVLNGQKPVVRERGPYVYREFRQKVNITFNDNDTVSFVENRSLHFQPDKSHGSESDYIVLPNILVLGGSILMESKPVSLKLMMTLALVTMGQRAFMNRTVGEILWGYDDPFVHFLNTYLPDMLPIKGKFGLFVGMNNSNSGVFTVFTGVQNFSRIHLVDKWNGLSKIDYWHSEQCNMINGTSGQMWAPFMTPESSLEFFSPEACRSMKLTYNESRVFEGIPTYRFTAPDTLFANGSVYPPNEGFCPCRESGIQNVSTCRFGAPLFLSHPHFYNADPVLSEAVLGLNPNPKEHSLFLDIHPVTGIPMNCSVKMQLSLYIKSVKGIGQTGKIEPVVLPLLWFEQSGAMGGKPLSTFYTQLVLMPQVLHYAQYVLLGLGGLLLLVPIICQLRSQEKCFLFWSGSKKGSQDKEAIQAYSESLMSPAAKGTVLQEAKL

In one test the target is Scavenger receptor class B member 1 (Mus musculus) (UniProt Q61009). As to the kind of experiment: inhibitors of HDL uptake via mouse SR-BI, dose response, ldlA[mSR-BI] CHO cells, fluorescence plate reader, dry powder, set 8 (AID 602285). As to conditions: DiI-HDL uptake fluorescence, 3 h. The gist of the method:
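Material: CHO ldlA cells overexpressing mouse SR-BI; detection: bottom-read DiI fluorescence after PBS washes, excitation 550 nm, emission 595 nm; schedule: 3 h uptake at 37 °C; controls: DMSO as neutral control, BLT-1 as inhibitor control; medium: Ham's F12, fatty acid-free BSA, HEPES pH 7.4; compound: pin-transferred compounds, dose series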
As for `C[C@@H]1CN([C@H](C)CO)C(=O)c2cc(NC(=O)CCC(F)(F)F)ccc2O[C@H]1CN(C)S(=O)(=O)c1ccc(Cl)cc1`, the AC50 was 0.258 µM.

Consider `C[C@@H]1CN([C@H](C)CO)C(=O)c2cc(NC(=O)Cc3cn(C)c4ccccc34)ccc2O[C@H]1CN(C)C`, for which the half-maximal activity concentration (AC50) is 17.9 µM.

Regarding `C[C@@H]1CN([C@H](C)CO)C(=O)c2cc(NS(=O)(=O)c3cccs3)ccc2O[C@H]1CN(C)S(=O)(=O)c1ccc(Cl)cc1`, the AC50 is 3.77 µM.

As for `COc1ccc(CN(C)C[C@@H]2Oc3ccc(NC(=O)CCCN(C)C)cc3C(=O)N([C@H](C)CO)C[C@H]2C)cc1`, the AC50 was > 70 µM (inactive).

`C[C@@H]1CN([C@H](C)CO)C(=O)c2cc(NC(=O)Cc3cn(C)c4ccccc34)ccc2O[C@H]1CN(C)C(=O)NC1CCCCC1`: the AC50 was 9.18 µM.

Take `C[C@@H]1CN([C@@H](C)CO)C(=O)Cc2cc(NC(=O)CCCN(C)C)ccc2O[C@H]1CN(C)Cc1ccncc1`: the AC50 was > 70 µM (inactive).

Consider `C[C@@H]1CN([C@H](C)CO)C(=O)c2cc(NC(=O)CCN3CCOCC3)ccc2O[C@H]1CN(C)S(=O)(=O)c1ccc(Cl)cc1`, for which the half-maximal activity concentration (AC50) is 4.95 µM.

Turning to `C[C@@H]1CN([C@H](C)CO)C(=O)c2cc(NS(=O)(=O)c3cn(C)cn3)ccc2O[C@H]1CN(C)S(=O)(=O)c1ccc(Cl)cc1`, the AC50 was 3.39 µM.

As for `C[C@@H]1CN([C@H](C)CO)C(=O)Cc2cc(NC(=O)Cc3cn(C)c4ccccc34)ccc2O[C@H]1CN(C)S(=O)(=O)c1ccc(F)cc1`, the AC50 is 33.2 µM.

`C[C@@H]1CN([C@@H](C)CO)C(=O)Cc2cc(N(C)C)ccc2O[C@@H]1CN(C)Cc1ccc(C(=O)O)cc1`: the AC50 is 34.4 µM.

Consider `O=C(C[C@@H]1CC[C@@H](NC(=O)CC2CC2)[C@H](CO)O1)NCc1ccc(Cl)cc1`, for which the AC50 is > 70 µM (inactive).

In the case of `C[C@@H]1CN([C@H](C)CO)C(=O)c2cc(NC(=O)Cc3cn(C)c4ccccc34)ccc2O[C@H]1CN(C)CC1CCCCC1`, the concentration at half-maximal activity (AC50) is 9.24 µM.

Turning to `C[C@@H]1CN([C@@H](C)CO)C(=O)c2cc(NC(=O)Cc3cn(C)c4ccccc34)ccc2O[C@H]1CN(C)S(=O)(=O)c1ccc(Cl)cc1`, the AC50 is 0.912 µM.

`Cc1noc(C)c1NC(=O)N(C)C[C@H]1Oc2cc(C#CCC3CCCC3)ccc2S(=O)(=O)N([C@H](C)CO)C[C@@H]1C`: the AC50 was 0.094 µM.

Consider `C[C@@H]1CN([C@H](C)CO)C(=O)c2cc(NC(=O)Cc3cn(C)c4ccccc34)ccc2O[C@H]1CN(C)S(C)(=O)=O`, for which the concentration at half-maximal activity (AC50) is 9.87 µM.

Consider `C[C@@H]1CN([C@H](C)CO)C(=O)c2cc(NC(=O)Cc3cn(C)c4ccccc34)ccc2O[C@H]1CN(C)Cc1ccc(C(F)(F)F)cc1`, for which the AC50 is 0.653 µM.

In the case of `C[C@H](CO)N1C[C@H](C)[C@H](CN(C)C)Oc2c(NS(C)(=O)=O)cccc2C1=O`, the AC50 was > 70 µM (inactive).

Turning to `C[C@@H]1CN([C@H](C)CO)C(=O)c2cc(NC(=O)C3CC3)ccc2O[C@H]1CN(C)S(=O)(=O)c1ccc(Cl)cc1`, the AC50 was 2.06 µM.

Regarding `COc1cc(OC)cc(C(=O)Nc2nc(-c3ccc4c(c3)CCN4C(=O)CN3CCOCC3)cs2)c1`, the AC50 is < 0.015 µM.

For `O=C(C[C@H]1CC[C@H](NC(=O)CC2CC2)[C@@H](CO)O1)NCc1ccc(Cl)cc1`, the AC50 was > 70 µM (inactive).

Turning to `C[C@@H]1CN([C@H](C)CO)C(=O)c2cc(NC(=O)Cc3cn(C)c4ccccc34)ccc2O[C@H]1CN(C)Cc1ccccc1`, the concentration at half-maximal activity (AC50) is 1.55 µM.

For the compound `C[C@H]1CN([C@@H](C)CO)C(=O)c2cc(NC(=O)Cc3cn(C)c4ccccc34)ccc2O[C@H]1CN(C)S(=O)(=O)c1ccc(Cl)cc1`, the half-maximal activity concentration (AC50) was 12.3 µM.

Regarding `COc1ccc(NC(=O)N(C)C[C@@H]2Oc3ccc(NC(=O)Cc4cn(C)c5ccccc45)cc3C(=O)N([C@H](C)CO)C[C@H]2C)cc1`, the AC50 is 1.75 µM.

For `COc1ccc(CN(C)C[C@@H]2Oc3ccc(NC(=O)Cc4cn(C)c5ccccc45)cc3C(=O)N([C@H](C)CO)C[C@H]2C)cc1`, the AC50 is 2.55 µM.

Regarding `C[C@H]1CN([C@@H](C)CO)C(=O)c2cc(NC(=O)Cc3cn(C)c4ccccc34)ccc2O[C@@H]1CN(C)S(=O)(=O)c1ccc(Cl)cc1`, the AC50 was 17.4 µM.

Turning to `C[C@@H]1CN([C@H](C)CO)C(=O)c2cc(NC(=O)Cc3cn(C)c4ccccc34)ccc2O[C@H]1CN(C)Cc1ccc(C(=O)Nc2ccccc2N)cc1`, the AC50 was 1.72 µM.

Consider `C[C@@H]1CN([C@H](C)CO)C(=O)c2cc(NC(=O)Cn3cnnn3)ccc2O[C@H]1CN(C)S(=O)(=O)c1ccc(Cl)cc1`, for which the AC50 is 10.3 µM.

On to `C[C@@H]1CN([C@H](C)CO)C(=O)c2cc(NC(=O)NC3CCCCC3)ccc2O[C@H]1CN(C)S(=O)(=O)c1ccc(Cl)cc1`, for which the AC50 was 0.354 µM.

As to `C[C@@H]1CN([C@H](C)CO)C(=O)c2cc(NC(=O)Nc3cccc4ccccc34)ccc2O[C@H]1CN(C)S(=O)(=O)c1ccc(Cl)cc1`, the concentration at half-maximal activity (AC50) was 0.165 µM.

Turning to `C[C@@H]1CN([C@@H](C)CO)C(=O)c2cc(NC(=O)Cc3cn(C)c4ccccc34)ccc2O[C@@H]1CN(C)S(=O)(=O)c1ccc(Cl)cc1`, the half-maximal activity concentration (AC50) is 10 µM.

Consider `C[C@@H]1CN([C@H](C)CO)C(=O)c2cc(N(C)C)ccc2O[C@H]1CN(C)S(=O)(=O)c1ccc(Cl)cc1`, for which the AC50 is 0.628 µM.

For the compound `C[C@@H]1CN([C@H](C)CO)C(=O)c2cc(NS(=O)(=O)c3ccccc3)ccc2O[C@H]1CN(C)S(=O)(=O)c1ccc(Cl)cc1`, the AC50 is 3.16 µM.

For the compound `C[C@@H]1CN([C@H](C)CO)C(=O)c2cc(NC(=O)Cc3cn(C)c4ccccc34)ccc2O[C@H]1CN(C)Cc1ccncc1`, the AC50 is 1.3 µM.

As to `Cc1noc(C)c1S(=O)(=O)Nc1ccc2c(c1)C(=O)N([C@H](C)CO)C[C@@H](C)[C@H](CN(C)S(=O)(=O)c1ccc(Cl)cc1)O2`, the AC50 was 0.297 µM.

As for `CC(C)NC(=O)Nc1ccc2c(c1)C(=O)N([C@H](C)CO)C[C@@H](C)[C@H](CN(C)S(=O)(=O)c1ccc(Cl)cc1)O2`, the AC50 is 0.123 µM.

`C[C@@H]1CN([C@H](C)CO)C(=O)c2cc(NC(=O)Cc3cn(C)c4ccccc34)ccc2O[C@H]1CN(C)S(=O)(=O)c1cn(C)cn1`: the AC50 is 6.39 µM.

As to `CO[C@H]1CN(C)C(=O)c2cc(NC(=O)c3ccccc3F)ccc2OC[C@@H](C)N(C(C)=O)C[C@@H]1C`, the AC50 is > 70 µM (inactive).

With `C[C@@H]1CN([C@H](C)CO)C(=O)c2cc(NC(=O)Cc3cn(C)c4ccccc34)ccc2O[C@H]1CN(C)S(=O)(=O)c1cccs1`, the AC50 was 2.36 µM.

Consider `C[C@@H]1CN([C@H](C)CO)C(=O)c2cc(NS(=O)(=O)c3ccc(F)cc3)ccc2O[C@H]1CN(C)S(=O)(=O)c1ccc(Cl)cc1`, for which the half-maximal activity concentration (AC50) is 13.7 µM.

On to `C[C@@H]1CN([C@H](C)CO)C(=O)c2cc(NC(=O)Cc3cn(C)c4ccccc34)ccc2O[C@H]1CN(C)C(=O)Nc1ccc(F)cc1`, for which the AC50 was 1.56 µM.

Consider `C[C@@H]1CN([C@H](C)CO)C(=O)c2cc(NC(=O)c3ccncc3)ccc2O[C@H]1CN(C)S(=O)(=O)c1ccc(Cl)cc1`, for which the AC50 is 0.593 µM.

Staying with this test, now noted: DiI-HDL uptake fluorescence, 3 h, at 11 µM (top of the series).
As for `C[C@@H]1CN([C@H](C)CO)C(=O)c2cc(NC(=O)Cc3cn(C)c4ccccc34)ccc2O[C@H]1CN(C)Cc1ccc(Cl)c(Cl)c1`, the “activity change, negative = inhibition” value was “inactive”.

The same test, now with this note: DiI-HDL uptake fluorescence, 3 h, at 35 µM (top of the series).
Consider `Cc1ccccc1-c1ccc2c(c1)O[C@H](CN(C)C(=O)Nc1ccc(F)cc1)[C@H](C)CN([C@H](C)CO)S2(=O)=O`, for which the “activity change, negative = inhibition” value is “inactive”.

As for `C[C@@H]1CN([C@@H](C)CO)C(=O)Cc2cc(NS(=O)(=O)c3cn(C)cn3)ccc2O[C@@H]1CN(C)Cc1ccc(Cl)c(Cl)c1`, the “activity change, negative = inhibition” value is “inactive”.

In the case of `C[C@@H]1CN([C@H](C)CO)C(=O)c2cc(NC(=O)Cc3cn(C)c4ccccc34)ccc2O[C@H]1CN(C)Cc1ccc(Oc2ccccc2)cc1`, the “activity change, negative = inhibition” value was “inactive”.

Regarding `C[C@@H]1CN([C@H](C)CO)C(=O)c2cc(NC(=O)Nc3ccccc3)ccc2O[C@H]1CN(C)S(=O)(=O)c1ccc(Cl)cc1`, the “activity change, negative = inhibition” value is “inactive”.

As to `Cc1ccc(S(=O)(=O)Nc2ccc3c(c2)C(=O)N([C@H](C)CO)C[C@@H](C)[C@H](CN(C)S(=O)(=O)c2ccc(Cl)cc2)O3)cc1`, the “activity change, negative = inhibition” value is “inactive”.

As to `C[C@@H]1CN([C@H](C)CO)C(=O)c2cc(NS(=O)(=O)c3ccc(Cl)cc3)ccc2O[C@H]1CN(C)S(=O)(=O)c1ccc(Cl)cc1`, the “activity change, negative = inhibition” value is “inactive”.

`Cc1noc(C)c1S(=O)(=O)N(C)C[C@H]1Oc2c(NC(=O)c3nc4ccccc4s3)cccc2C(=O)N([C@H](C)CO)C[C@H]1C`: the “activity change, negative = inhibition” value was “inactive”.

`C[C@@H]1CN([C@H](C)CO)C(=O)c2cc(NC(=O)Cc3cn(C)c4ccccc34)ccc2O[C@H]1CN(C)Cc1ccc(-c2ccccc2)cc1`: the “activity change, negative = inhibition” value is “inactive”.

Turning to `CO[C@H]1CN(C)C(=O)c2ccc(NC(=O)C3CCCC3)cc2OC[C@@H](C)N(C(=O)CC2CC2)C[C@@H]1C`, the “activity change, negative = inhibition” value is “inactive”.

With `C[C@@H]1CN([C@@H](C)CO)C(=O)Cc2cc(NS(=O)(=O)c3cn(C)cn3)ccc2O[C@H]1CN(C)Cc1ccc(Cl)c(Cl)c1`, the “activity change, negative = inhibition” value was “inactive”.

`C[C@H](CO)N1C[C@H](C)[C@H](CN(C)S(=O)(=O)c2ccc(Cl)cc2)Oc2ccc(NC(=O)Cc3cn(C)c4ccccc34)cc2C1=O`: the “activity change, negative = inhibition” value is “inactive”.

Regarding `CC(C)NC(=O)Nc1cccc2c1O[C@@H](CN(C)Cc1ccc(C(F)(F)F)cc1)[C@@H](C)CN([C@@H](C)CO)C2=O`, the “activity change, negative = inhibition” value is “inactive”.

Consider `CCCNC(=O)N(C)C[C@@H]1Oc2cc(-c3cncnc3)ccc2S(=O)(=O)N([C@@H](C)CO)C[C@@H]1C`, for which the “activity change, negative = inhibition” value was “inactive”.

Regarding `CO[C@@H]1CN(C)C(=O)c2ccc(NC(=O)C3CC3)cc2OC[C@@H](C)N(Cc2ccncc2)C[C@H]1C`, the “activity change, negative = inhibition” value was “inactive”.

As for `C[C@@H]1CN([C@H](C)CO)S(=O)(=O)c2ccc(C3=CCCCC3)cc2O[C@@H]1CN(C)C(=O)Nc1ccc2c(c1)OCO2`, the “activity change, negative = inhibition” value is “inactive”.
